Bioassay records (PubChem)
A selection: hits, their analogues and other compounds. The true share with any hit is near 1.9%.
HCV core dimer = HCV core protein dimerization inhibition; AID 1899; 300,000 tested, 0.33% active; TR-FRET GST/Flag-core106 dimerization, 1536-well; inhibition, % at 5 µM;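 active = inhibition above the mean of all tested compounds plus 3 SD, set per screening campaign, cut at about 45% in these data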
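System – GST-tagged and Flag-tagged HCV core protein residues 1-106 · Repeats – one well for each compound · Technique – TR-FRET 671 and 617 nm emission · Doses – one concentration, 5 µM, in 0.5% DMSO · Times – 4 h, 22.5 °C incubation · Also added – Eu donor and XL665 acceptor anti-tag antibodies · Measure – percent inhibition of core106 dimerization signal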
Tb MetRS inh = Trypanosoma brucei MetRS inhibition. purified T. brucei MetRS, ATP depletion, Kinase-Glo luminescence. inhibition, % at 11.9 µM. 360,000 tested, 0.4% active. AID 624268;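 active = inhibition above a per-plate cutoff of the control wells' mean inhibition plus 3 SD, cut at about 5.5% in these data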;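 also: 0% = DMSO wells median and 100% = median of wells with control inhibitor compound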
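System: purified T. brucei MetRS enzyme / Detection: Kinase-Glo luciferase luminescence reporting remaining unconsumed ATP / Medium: HEPES buffer with MgCl2, KCl, DTT, spermine, BSA, pyrophosphatase / Replication: singlicate, one well per compound / Evaluation: percent inhibition relative to median high and low control wells / Schedule: 2 h aminoacylation at 25 °C after 15 min preincubation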
Rce1 inhib = yeast Ras-converting enzyme inhibition. calls only. yeast membranes, quenched prenylated peptide cleavage fluorescence. 290,000 tested, 0.27% active;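 active = fall in fluorescence gain of 50% or more versus controls, with final raw signal at or below 3038400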;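 also: plate controls were neutral control wells for no effect and wells lacking membranes for full effect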
NadD inh = inhibitors of Staphylococcus aureus NadD; AID 602399; 360,000 tested, 0.78% active; inhibition, % at 20 µM; purified NadD enzyme, colorimetric absorbance read-out; in the data active = inhibition above about 26%
DSG3 Ab inh = inhibitors of pemphigus antibody binding to human desmoglein-3; DSG3-coupled beads, scFv-anti-DSG3-GFP binding, flow cytometry; active compounds read low; binding (percent of control), % at 10 µM; 310,000 tested, 0.48% active; AID 588358;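 active = binding more than 3 SD below its plate's average and above zero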;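 also: hits lower antibody fragment binding to DSG3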
TbMetRS confirm = confirmation of Trypanosoma brucei MetRS inhibitors; shares compounds with Tb MetRS inh; T. brucei MetRS enzyme, luminescence (ATP depletion); inhibition, % at 11.9 µM; 1,400 tested, 93% active; AID 624412; in the data active = inhibition above about 7%
Jurkat tox = kills Jurkat cells in T. brucei MetRS counterscreen. AID 624413. 1,400 tested, 12% active. Jurkat cells viability, ATP luminescence. inhibition, % at 8.3 µM. shares compounds with Tb MetRS inh; in the data active = inhibition above about 15%;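 also: 0% = vehicle and 100% = reference inhibitor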
Tb MetRS inh FP = orthogonal test for Trypanosoma brucei MetRS inhibitors; inhibition, % at 11.9 µM; 1,400 tested, 44% active; purified T. brucei MetRS, fluorescence polarization; shares compounds with Tb MetRS inh; in the data active = inhibition above about 17%;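 also: 0% = vehicle wells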
The depositor's hits bear a star.

How did CCOc1ccccc1NC(=O)c1ccccc1-c1ccccc1 do in these assays?
HCV core dimer: 5; Tb MetRS inh: 0; Rce1 inhib: inactive; NadD inh: -10; DSG3 Ab inh: 109

Results for Cc1cccc(CCNC(=O)C2CCC(=O)N(Cc3ccc(Cl)cc3)C2)n1 (configuration not stated) ?
HCV core dimer: -3; Tb MetRS inh: 0; Rce1 inhib: inactive; NadD inh: 1; DSG3 Ab inh: 100

How did CC(=O)Cc1nsc(Nc2ccc(Cl)cc2)n1 do in these assays?
HCV core dimer: -1; Tb MetRS inh: 10.0*; Rce1 inhib: inactive; NadD inh: -6; TbMetRS confirm: 4; Jurkat tox: 2; Tb MetRS inh FP: 5

How did N#C/C(=C\C=C\c1ccccc1[N+](=O)[O-])C(=O)NCc1ccccc1 do in these assays?
HCV core dimer: 12; Tb MetRS inh: 13*; Rce1 inhib: inactive; NadD inh: 1; TbMetRS confirm: 30*; Jurkat tox: 77*; Tb MetRS inh FP: 12

Results for CCN(CC(=O)NCc1ccc(Cl)cc1)C(=O)CCc1ccccc1O ?
HCV core dimer: 8; Tb MetRS inh: 37*; Rce1 inhib: inactive; NadD inh: -7; DSG3 Ab inh: 104; TbMetRS confirm: 67*; Jurkat tox: 3; Tb MetRS inh FP: 33*

Results for COc1ccc(CCNC(=O)c2cccc(Br)c2)cc1OC ?
HCV core dimer: -59; Tb MetRS inh: -2; Rce1 inhib: inactive; NadD inh: 0; DSG3 Ab inh: 103

What do the screens show for `O=C(Cn1c(CC(=O)N2CCOCC2)nc2ccccc21)Nc1ccc2c(c1)OC(F)(F)O2`?
HCV core dimer: -6; Tb MetRS inh: 25*; Rce1 inhib: inactive; NadD inh: 10; DSG3 Ab inh: 99; TbMetRS confirm: 41*; Jurkat tox: 9; Tb MetRS inh FP: 20*

How did O=C(Cn1c(CC(=O)N2CCCC2)nc2ccccc21)NCc1ccccc1 do in these assays?
HCV core dimer: -1; Tb MetRS inh: 0; Rce1 inhib: inactive; NadD inh: -6

Results for Cc1cccc(C(=O)NCC2CCN(C(=O)c3cccc(C)c3)CC2)c1 ?
HCV core dimer: -4; Tb MetRS inh: 0; Rce1 inhib: inactive; NadD inh: 3; DSG3 Ab inh: 103

Results for Cc1ccc(NC(=O)Nc2cccs2)c(Cl)c1 ?
HCV core dimer: 0; Tb MetRS inh: 0; Rce1 inhib: inactive; NadD inh: -7; DSG3 Ab inh: 102

How did O=C(Nc1nnc(COc2ccccc2F)s1)Nc1ccccc1F do in these assays?
HCV core dimer: -2; Tb MetRS inh: 15*; NadD inh: -5; DSG3 Ab inh: 108; TbMetRS confirm: 25*; Jurkat tox: 4; Tb MetRS inh FP: 12

How did O=C1NC(c2ccccc2)CCO1 (configuration not stated) do in these assays?
HCV core dimer: 0; Tb MetRS inh: 0; Rce1 inhib: inactive; NadD inh: 4; DSG3 Ab inh: 97

Results for COc1ccc(C(=O)NCC(=O)OCc2ccccc2F)cc1 ?
HCV core dimer: -3; Tb MetRS inh: 0; Rce1 inhib: inactive; NadD inh: 0; DSG3 Ab inh: 106

Results for CCC(=O)c1c[nH]c(C(=O)NCc2ccccc2OC)c1 ?
HCV core dimer: 1; Tb MetRS inh: 1; Rce1 inhib: inactive; NadD inh: 1; DSG3 Ab inh: 99

What do the screens show for `O=[N+]([O-])c1ccc(NC(=S)NCCc2ccc(Cl)cc2)cc1`?
HCV core dimer: 3; Tb MetRS inh: 6.9*; Rce1 inhib: inactive; NadD inh: -8; DSG3 Ab inh: 111; TbMetRS confirm: 13*; Jurkat tox: 36*; Tb MetRS inh FP: 47*

What do the screens show for `CC(=O)Cc1nsc(Nc2ccc(F)cc2)n1`?
HCV core dimer: -2; Tb MetRS inh: -1; Rce1 inhib: inactive; NadD inh: -4; DSG3 Ab inh: 105

How did Cc1cc(C)nc(NS(=O)(=O)c2ccc(NC(=O)Nc3ccccc3F)cc2)n1 do in these assays?
HCV core dimer: -2; Tb MetRS inh: 7.3*; Rce1 inhib: inactive; NadD inh: -7; DSG3 Ab inh: 108; TbMetRS confirm: 16*; Jurkat tox: -8; Tb MetRS inh FP: 2

What do the screens show for `COc1cc(NC(=O)CCN2CC(C)OC(C)C2)cc(OC)c1` (configuration not stated)?
HCV core dimer: -14; Tb MetRS inh: 5.8*; Rce1 inhib: inactive; NadD inh: -5; DSG3 Ab inh: 97; TbMetRS confirm: 0; Jurkat tox: 2; Tb MetRS inh FP: 3

What do the screens show for `Oc1cc(NCCc2cccnc2)cc2cccnc12`?
Tb MetRS inh: 0; NadD inh: 11; DSG3 Ab inh: 100

Results for O=C(Cc1cccs1)N/N=C/C=C/c1ccccc1[N+](=O)[O-] ?
HCV core dimer: -21; Tb MetRS inh: 2; Rce1 inhib: inactive; NadD inh: -2; DSG3 Ab inh: 98

What do the screens show for `CC(=O)Nc1ccccc1NC(=O)c1ccccc1-c1ccccc1`?
HCV core dimer: 0; Tb MetRS inh: 46*; Rce1 inhib: inactive; NadD inh: -1; DSG3 Ab inh: 100; TbMetRS confirm: 3; Jurkat tox: -1; Tb MetRS inh FP: -4

How did CCOc1ccc(NS(=O)(=O)c2ccc(C(=O)NNC(=O)c3ccccc3O)cc2)cc1 do in these assays?
HCV core dimer: 4; Tb MetRS inh: 0; NadD inh: -2; DSG3 Ab inh: 104

What do the screens show for `N#C/C(=C\c1ccccc1[N+](=O)[O-])C(=O)NCc1ccccc1`?
HCV core dimer: 1; Tb MetRS inh: 0; Rce1 inhib: inactive; NadD inh: -2; DSG3 Ab inh: 114

Results for O=C(COc1nsnc1N1CCOCC1)Nc1ccc(Br)cc1 ?
HCV core dimer: 4; Tb MetRS inh: 20*; Rce1 inhib: inactive; NadD inh: -8; TbMetRS confirm: 43*; Jurkat tox: 1; Tb MetRS inh FP: 25*

How did Cc1ccc(/C=N/NC(=O)c2ccc3c(c2)OCCO3)s1 do in these assays?
HCV core dimer: 0; Tb MetRS inh: 0; Rce1 inhib: inactive; NadD inh: 3

How did O=C(Cc1ccccc1)N/N=C/C=C/c1ccccc1[N+](=O)[O-] do in these assays?
HCV core dimer: 4; Tb MetRS inh: 7.0*; Rce1 inhib: inactive; NadD inh: 0; DSG3 Ab inh: 107; TbMetRS confirm: 11*; Jurkat tox: 8; Tb MetRS inh FP: 10

Results for CCC(=O)c1c[nH]c(C(=O)NCc2cccc(C(F)(F)F)c2)c1 ?
HCV core dimer: 0; Tb MetRS inh: 6.0*; Rce1 inhib: inactive; NadD inh: -3; DSG3 Ab inh: 98; TbMetRS confirm: 12*; Jurkat tox: 5; Tb MetRS inh FP: 9
